Sampled rows, rich in hits. Any-hit rate of the full collection: about 1.3%.
Diaph act CS: counter-screen for diaphorase-based assays: diaphorase activators and chemical reducers | Diaphorase/resazurin coupled assay, resorufin fluorescence, 16 min; hits give high values; 1 = vehicle wells, 0 = NADH-free wells | activation factor at 20 µM | hit rate 0.005% among 190,000;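 active = diaphorase activity raised at least twofold by the compound at 20 µM; inactive = activation factor below 2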
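Assay system: Purified diaphorase enzyme from Clostridium kluyveri | Amount: Enzyme 0.07 U/mL final | Dosing: Compound 20 µM once, DMSO 1% | Timing: 16 min reaction at room temperature | Detection: Fluorescence, excitation 544 nm and emission 590 nm | Evaluation: Higher resorufin formation from activation or reduction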
G6PDH counter: inhibits Leuconostoc G6PDH, flagging false hits in G6PDH-based assays. hit rate 0.12% among 200,000. Purified L. mesenteroides G6PDH, diaphorase/resazurin coupled fluorescence, 45 min. inhibition, % at 5 µM; in the data active = inhibition above about 50%
Diaph inh CS: inhibits diaphorase or chemically oxidizes, flagging diaphorase assay artifacts. inhibition, % at 20 µM. hit rate 0.69% among 190,000. AID 1217. diaphorase resazurin-to-resorufin fluorescence, NADH, 16 min; bacterial (C. kluyveri) enzyme, not human;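 active = primary screen inhibition at 20 µM above a set limit, cut at about 50% in these data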;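 also: plate controls were DMSO with full reaction for no effect and wells lacking NADH for full effect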
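Detection: fluorescence of resorufin formed from resazurin, Ex 544/Em 590 nm; test system: Clostridium kluyveri diaphorase enzyme; amount: 0.14 U/mL diaphorase, enzyme working solution; times: 16-min room-temperature incubation before reading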
HKDC1 inhibitor: inhibitors of human hexokinase HKDC1; recombinant HKDC1, G6PDH/diaphorase resazurin coupled fluorescence; inhibition, % at 20 µM; Q2TB90; hit rate 0.16% among 340,000; AID 493160;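 active = inhibition above about 35% when tested at 20 µM, limit read from the data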;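 also: plate controls were DMSO wells with enzyme for no effect and DMSO wells lacking enzyme for full effect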
Target sequence (Q2TB90 whole entry, looked up): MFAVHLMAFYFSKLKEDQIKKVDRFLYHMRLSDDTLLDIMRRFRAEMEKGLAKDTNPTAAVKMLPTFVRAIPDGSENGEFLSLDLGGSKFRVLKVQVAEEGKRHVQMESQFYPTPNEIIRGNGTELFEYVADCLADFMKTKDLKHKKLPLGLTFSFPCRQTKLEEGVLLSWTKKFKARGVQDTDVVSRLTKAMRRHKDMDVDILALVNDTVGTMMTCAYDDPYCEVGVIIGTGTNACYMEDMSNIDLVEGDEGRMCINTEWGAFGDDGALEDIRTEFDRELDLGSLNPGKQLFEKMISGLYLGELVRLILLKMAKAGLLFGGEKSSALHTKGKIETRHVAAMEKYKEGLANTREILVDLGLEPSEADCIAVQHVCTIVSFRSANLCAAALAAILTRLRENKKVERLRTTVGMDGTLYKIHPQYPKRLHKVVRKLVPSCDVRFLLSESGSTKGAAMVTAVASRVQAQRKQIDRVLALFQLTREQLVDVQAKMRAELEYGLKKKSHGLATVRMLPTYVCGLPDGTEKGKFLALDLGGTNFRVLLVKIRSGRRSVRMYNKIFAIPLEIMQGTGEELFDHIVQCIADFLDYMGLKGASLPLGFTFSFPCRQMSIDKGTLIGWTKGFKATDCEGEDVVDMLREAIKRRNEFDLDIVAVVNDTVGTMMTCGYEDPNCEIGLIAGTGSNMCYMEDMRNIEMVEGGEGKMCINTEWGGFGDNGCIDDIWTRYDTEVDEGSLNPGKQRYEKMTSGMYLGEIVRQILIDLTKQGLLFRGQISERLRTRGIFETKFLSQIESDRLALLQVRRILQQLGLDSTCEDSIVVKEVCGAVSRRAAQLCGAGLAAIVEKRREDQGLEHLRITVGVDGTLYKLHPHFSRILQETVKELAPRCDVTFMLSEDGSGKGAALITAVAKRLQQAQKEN
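System: Recombinant HKDC1 hexokinase | Amount: HKDC1 at 5 µg/mL | Reagent: Glucose with 1 mM ATP | Doses: Single 20 µM dose | Incubation: Reaction time 90 min, room temperature, protected from light | Signal: Coupled resazurin fluorescence, excitation 525 nm, emission 613 nm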
PfG6PD inh: PfG6PD (Plasmodium falciparum) enzyme inhibition; AID 504690; inhibition, % at 20 µM; PfGluPho enzyme, NADPH resazurin-diaphorase fluorescence; hit rate 0.78% among 350,000;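 active = inhibition reaching at least a set limit at 20 µM in the primary screen, cut at about 59% in these data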;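 also: 0% = DMSO wells with substrate and 100% = DMSO wells lacking glucose-6-phosphate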
PfG6PD confirm: confirmation of Plasmodium falciparum G6PD inhibitors | shares compounds with PfG6PD inh | hit rate 34% among 2,400 | recombinant PfGluPho, NADPH-diaphorase-resazurin fluorescence | AID 504753 | inhibition, % at 20 µM;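 active = inhibition of at least 50% at 20 µM in any single replicate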;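 also: 0% = DMSO with substrate and 100% = DMSO lacking glucose-6-phosphate substrate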
Diaphorase 10uM: counter-screen for P. falciparum G6PD inhibitors: diaphorase inhibitors, oxidizers; hit rate 39% among 820; inhibition, % at 20 µM; shares compounds with PfG6PD inh; diaphorase-coupled resazurin reduction, fluorescence, NADPH 10 uM; AID 504862;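 active = average inhibition reaching 50% or more with the compound at 20 µM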;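 also: resorufin red fluorescence formed as diaphorase reduces resazurin using NADPH; 0% = DMSO with enzyme and 100% = DMSO without enzyme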
Diaphorase 30uM: diaphorase inhibition or oxidation at 30 uM NADPH; shares compounds with PfG6PD inh; Diaphorase/resazurin coupled assay, resorufin fluorescence; inhibition, % at 20 µM; hit rate 29% among 820;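 active = inhibition averaging 50% or more, tested at 20 µM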;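 also: 0% = DMSO with enzyme and 100% = DMSO wells lacking diaphorase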
Numbers without * were called inactive.

What do the screens show for `CCN(CC)c1ccc(NC(=O)c2cccc(C)c2)cc1S(=O)(=O)Nc1ccccc1OC`?
Diaph act CS: 0.8; G6PDH counter: -14; Diaph inh CS: 16; HKDC1 inhibitor: -16; PfG6PD inh: 73*; PfG6PD confirm: 54*; Diaphorase 10uM: -17; Diaphorase 30uM: -19

How did CCOC(=O)NC(N(O)c1cccc(Cl)c1)C(Cl)(Cl)Cl (stereo not drawn) do in these assays?
HKDC1 inhibitor: 3; PfG6PD inh: 85*; PfG6PD confirm: 18

Results for Cc1nc(N2CCC3(CC2)OCCO3)c2nnn(Cc3ccccc3F)c2n1 ?
Diaph act CS: 1; G6PDH counter: 17; Diaph inh CS: 2; HKDC1 inhibitor: -4; PfG6PD inh: 61*; PfG6PD confirm: 31

How did Cc1ccc2cc(C)c3nnc(SCC(=O)Nc4nc5c(s4)CCCC5)n3c2c1C do in these assays?
Diaph act CS: 0.7; G6PDH counter: 6; Diaph inh CS: 27; HKDC1 inhibitor: -7; PfG6PD inh: -7

What do the screens show for `CC1(C)CC(=O)C2=C(C1)NC(=S)C(C#N)C21CCCCC1` (stereo not drawn)?
HKDC1 inhibitor: 2; PfG6PD inh: 76*; PfG6PD confirm: 18

What do the screens show for `N#Cc1cn(CCOc2ccccc2F)c2ccccc12`?
Diaph act CS: 0.9; G6PDH counter: -2; Diaph inh CS: 14; HKDC1 inhibitor: 1; PfG6PD inh: 50

How did CCn1cc(C(=O)O)c(=O)c2cnc(N3CCN(C(=S)NC(=O)c4ccccc4Cl)CC3)nc21 do in these assays?
HKDC1 inhibitor: -7; PfG6PD inh: 0

What do the screens show for `CC(C)CN(C(=O)C1=COCCO1)c1c(N)n(Cc2ccccc2)c(=O)[nH]c1=O`?
PfG6PD inh: 1

How did O=c1c2ccccc2sn1-c1cc(S(=O)(=O)N2CCOCC2)ccc1N1CCCC1 do in these assays?
Diaph act CS: 1; G6PDH counter: 1; Diaph inh CS: 4; HKDC1 inhibitor: -7; PfG6PD inh: 112*; PfG6PD confirm: 107*; Diaphorase 10uM: -10; Diaphorase 30uM: -7

How did COC(=O)c1ccc(C#Cc2ccccc2)o1 do in these assays?
HKDC1 inhibitor: -4; PfG6PD inh: 5

How did CCOC(=O)c1c(NCC2CCCO2)c2ccccc2[nH]c1=O (stereo not drawn) do in these assays?
Diaph act CS: 1.1; G6PDH counter: 4; Diaph inh CS: -5; HKDC1 inhibitor: -7; PfG6PD inh: 10

What do the screens show for `COc1ccc(C(=O)NCC2(c3ccc(OC)c(OC)c3)CCCC2)cc1OC`?
PfG6PD inh: -10

Results for COc1ccc([N+](=O)[O-])cc1NC(=O)CSCc1ccccc1 ?
Diaph act CS: 0.8; G6PDH counter: 10; Diaph inh CS: 23; HKDC1 inhibitor: 19; PfG6PD inh: 16

What do the screens show for `O=C(CNC(=O)c1ccc(Br)o1)Nc1ccc(F)c(S(=O)(=O)N2CCOCC2)c1`?
HKDC1 inhibitor: 2; PfG6PD inh: 13

Results for Cc1ccc(-c2nn(-c3ccccc3)cc2/C=N/NC(=O)c2ccncc2)o1 ?
Diaph act CS: 0.8; G6PDH counter: 4; Diaph inh CS: 16; HKDC1 inhibitor: -9; PfG6PD inh: 60*; PfG6PD confirm: -27

What do the screens show for `CCOc1cc2[nH]c(=S)n(CCC(=O)NC3CCCCC3)c(=O)c2cc1OCC`?
PfG6PD inh: -3

Results for O=[N+]([O-])c1cc(-c2ccc(C(=S)N3CCOCC3)o2)ccc1Cl ?
Diaph act CS: 0.7; G6PDH counter: 25; Diaph inh CS: 33; HKDC1 inhibitor: 14; PfG6PD inh: 69*; PfG6PD confirm: 41

How did COc1ccc(-c2c(-c3cc(OC)c(OC)c(OC)c3)noc2C)cn1 do in these assays?
HKDC1 inhibitor: 3; PfG6PD inh: 9
